{"source": "paper PMC4372064", "about": "(ACS Chemical Neuroscience, 2014)", "key": {"[1]": {"tested_on": "rats (tibial-nerve injury model)", "assay": "Tibial-nerve injury", "type": "in vivo, rat"}, "[2]": {"tested_on": "voltage-gated sodium channels in rat embryonic cortical neurons", "assay": "Whole-cell patch clamp, inactivation protocol, rat embryonic cortical neurons", "type": "cell-based", "conditions": "10 μM"}, "[3]": {"tested_on": "voltage-gated sodium channels in rat embryonic cortical neurons", "type": "cell-based", "conditions": "10 μM"}, "[4]": {"tested_on": "voltage-gated sodium channels in rat embryonic cortical neurons", "assay": "Whole-cell patch clamp, steady-state activation, rat embryonic cortical neurons", "type": "cell-based", "conditions": "10 μM"}, "[5]": {"tested_on": "mice (6 Hz psychomotor seizure model)", "conditions": "ip, 32 mA, [time of peak effect, h], (95% CI); cited from earlier work"}, "rat (MES seizure model)": {"tested_on": "rat (MES seizure model)", "conditions": "po, (95% CI), cited from earlier work"}, "[6]": {"tested_on": "rat (behavioral toxicity)", "conditions": "po, h]; cited from earlier work"}, "[7]": {"tested_on": "mice (formalin pain model)", "conditions": "8 mg/kg; cited from earlier work"}, "[8]": {"molecular_target": "T1, sodium channels in CAD cells (Mus musculus, UniProt Q62205)", "T1 sequence (Q62205 whole entry)": "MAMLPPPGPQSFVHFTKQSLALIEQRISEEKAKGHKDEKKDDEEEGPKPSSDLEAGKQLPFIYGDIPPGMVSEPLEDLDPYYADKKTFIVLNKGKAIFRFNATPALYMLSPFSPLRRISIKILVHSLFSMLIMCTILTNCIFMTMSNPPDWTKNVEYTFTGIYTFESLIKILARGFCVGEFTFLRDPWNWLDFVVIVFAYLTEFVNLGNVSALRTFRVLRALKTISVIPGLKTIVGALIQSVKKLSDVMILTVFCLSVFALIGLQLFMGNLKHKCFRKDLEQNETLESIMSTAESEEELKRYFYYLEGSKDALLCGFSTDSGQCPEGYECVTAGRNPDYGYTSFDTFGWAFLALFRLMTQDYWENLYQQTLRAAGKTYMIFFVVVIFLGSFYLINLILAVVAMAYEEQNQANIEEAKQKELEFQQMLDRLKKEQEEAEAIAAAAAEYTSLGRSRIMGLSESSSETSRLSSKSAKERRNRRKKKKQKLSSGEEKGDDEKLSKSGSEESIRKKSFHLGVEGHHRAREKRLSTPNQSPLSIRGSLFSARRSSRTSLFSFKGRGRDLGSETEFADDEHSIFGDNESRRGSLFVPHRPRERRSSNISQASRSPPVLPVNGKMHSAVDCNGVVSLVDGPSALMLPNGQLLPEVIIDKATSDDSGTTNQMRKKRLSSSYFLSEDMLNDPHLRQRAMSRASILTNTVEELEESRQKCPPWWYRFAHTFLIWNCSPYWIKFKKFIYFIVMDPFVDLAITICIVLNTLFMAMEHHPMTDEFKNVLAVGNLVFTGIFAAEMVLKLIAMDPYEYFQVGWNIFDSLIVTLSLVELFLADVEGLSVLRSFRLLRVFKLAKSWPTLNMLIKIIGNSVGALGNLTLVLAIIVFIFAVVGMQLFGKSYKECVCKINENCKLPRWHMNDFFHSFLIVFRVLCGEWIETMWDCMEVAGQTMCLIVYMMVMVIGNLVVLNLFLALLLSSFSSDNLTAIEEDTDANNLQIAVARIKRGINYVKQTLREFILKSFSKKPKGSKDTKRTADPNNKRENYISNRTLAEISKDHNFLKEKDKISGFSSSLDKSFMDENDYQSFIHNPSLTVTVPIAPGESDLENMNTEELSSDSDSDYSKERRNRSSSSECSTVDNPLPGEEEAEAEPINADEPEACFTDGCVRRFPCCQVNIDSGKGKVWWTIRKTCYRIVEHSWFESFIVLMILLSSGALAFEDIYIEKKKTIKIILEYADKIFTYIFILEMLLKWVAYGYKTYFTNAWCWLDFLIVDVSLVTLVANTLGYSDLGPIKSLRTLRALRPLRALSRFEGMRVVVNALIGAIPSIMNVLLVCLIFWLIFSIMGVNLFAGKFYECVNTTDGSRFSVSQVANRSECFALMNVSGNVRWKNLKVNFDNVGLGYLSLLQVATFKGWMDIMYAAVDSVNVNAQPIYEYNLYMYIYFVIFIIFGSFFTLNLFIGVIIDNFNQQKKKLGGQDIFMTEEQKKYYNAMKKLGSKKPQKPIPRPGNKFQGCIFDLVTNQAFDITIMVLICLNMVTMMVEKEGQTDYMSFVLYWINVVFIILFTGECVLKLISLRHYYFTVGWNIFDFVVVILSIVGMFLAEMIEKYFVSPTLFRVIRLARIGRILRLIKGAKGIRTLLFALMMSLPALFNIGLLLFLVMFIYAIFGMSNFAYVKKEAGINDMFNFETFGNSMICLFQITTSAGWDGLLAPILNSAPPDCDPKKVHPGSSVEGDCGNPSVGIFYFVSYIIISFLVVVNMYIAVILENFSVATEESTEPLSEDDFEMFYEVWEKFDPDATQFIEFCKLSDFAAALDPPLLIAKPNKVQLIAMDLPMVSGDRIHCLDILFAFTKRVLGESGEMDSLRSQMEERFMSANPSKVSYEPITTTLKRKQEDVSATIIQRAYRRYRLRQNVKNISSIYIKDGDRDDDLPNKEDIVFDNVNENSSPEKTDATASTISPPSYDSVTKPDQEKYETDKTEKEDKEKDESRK", "conditions": "cited from earlier work"}, "[9]": {"tested_on": "Na+ currents in CAD cells", "conditions": "100 μM; cited from earlier work"}, "[10]": {"molecular_target": "T1, sodium channels in CAD cells", "assay": "Whole-cell patch clamp, steady-state fast inactivation, CAD cells", "type": "cell-based", "procedure,_shortened": "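CAD cells were recorded by whole-cell clamp at room temperature, with 3 s between pulses. Steady-state fast inactivation was induced by a previously described protocol. Test compound was applied at 10 μM (10–200 μM for one compound) versus 0.1% DMSO control. Each recording was fitted to a Boltzmann function to give V1/2 and slope k, which were averaged (mean ±SEM). Cells numbered 3–7 per condition, compared by Student's t test or one-way ANOVA.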"}, "[11]": {"tested_on": "Na+ currents in CAD cells", "assay": "Whole-cell patch clamp, frequency", "type": "cell-based, mouse", "conditions": "100 μM", "procedure,_shortened": "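Whole-cell voltage clamp was done at room temperature on CAD cells (Ham's F12/DMEM, 10% FBS, 1% pen/strep, 37 °C, 5% CO2, passaged 1:5 every 3–5 days). Criteria were access resistance <3 MΩ and −P/4 leak subtraction. Cells were held at −80 mV and given 20 ms pulses to −10 mV at 10 Hz. Peak currents were compared with the first pulse against 0.1% DMSO control, with test compound at 10 or 100 μM.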"}, "mice (MES seizure model)": {"tested_on": "mice (MES seizure model)", "conditions": "ip, (95% CI), cited from earlier work"}, "scMet seizure model": {"tested_on": "scMet seizure model", "conditions": "cited from earlier work"}}, "note": "Entries after “also recorded” stand apart in the source; their conditions may differ. Like-named read-outs stand apart in the source and are kept apart here."}
{"molecule": "COC[C@@H](NC(C)=O)C(=O)NCc1ccccc1", "note": "[(R)-2, (R)-N-benzyl 2-N-acetamido-3-methoxypropionamide]", "values": [{"measurement": "reversal of tactile hypersensitivity (% of preinjury values)", "setting": "[1]; TNI day 14, 10 mg/kg ip, 1 h after administration", "value": "~72", "unit": "%"}, {"measurement": "effect on sodium channel inactivation (in words)", "setting": "[2]", "value": "neither parent compound affected inactivation"}, {"measurement": "effect on steady-state fast inactivation (in words)", "setting": "[3]", "value": "neither (R)-2 nor (S)-3 affected fast inactivation"}, {"measurement": "effect on steady-state activation of VGSCs (in words)", "setting": "[4]", "value": "neither 10 μM (R)-2 nor 10 μM (S)-3 affected the steady-state activation"}, {"measurement": "6 Hz ED50", "setting": "[5]", "value": 10, "unit": "mg/kg"}, {"measurement": "MES, ED50", "setting": "rat (MES seizure model); [time of peak effect, h]", "value": 3.9, "unit": "mg/kg"}, {"measurement": "Tox, TD50 (behavioral toxicity)", "setting": "[6]", "value": ">500 [0.5] mg/kg"}, {"measurement": "activity in the second (inflammation) phase of the formalin model", "setting": "[7]", "value": "effective"}, {"measurement": "effect on sodium channel fast inactivation", "setting": "[8]", "value": "did not"}, {"measurement": "reduction of Na+ currents, frequency (use)-dependence", "setting": "[9]", "value": "~8.8", "unit": "%"}]}
{"molecule": "C[C@H](NCc1ccc(OCc2cccc(F)c2)cc1)C(N)=O", "note": "[(S)-3, (S)-2-(4′-((3″-fluoro)benzyloxy)benzyl)aminopropionamide]", "values": [{"measurement": "effect on mechanical/tactile hypersensitivity (in words)", "setting": "[1]; TNI day 14, single ip administration, 10 mg/kg", "value": "no effect; also recorded: without effect"}, {"measurement": "effect on VGSC fast inactivation", "setting": "[10]", "value": "promoted fast inactivation of VGSCs"}, {"measurement": "hyperpolarizing shift in V1/2 of fast inactivation vs control (maximum)", "setting": "[10]; 200 μM", "value": "~21.6", "unit": "mV"}, {"measurement": "inhibition of Na+ current, frequency (use)-dependence", "setting": "[11]", "value": "~13", "unit": "%"}, {"measurement": "effect on sodium channel inactivation (in words)", "setting": "[2]", "value": "neither parent compound affected inactivation"}, {"measurement": "effect on steady-state fast inactivation (in words)", "setting": "[3]", "value": "neither (R)-2 nor (S)-3 affected fast inactivation"}, {"measurement": "effect on steady-state activation of VGSCs (in words)", "setting": "[4]", "value": "neither 10 μM (R)-2 nor 10 μM (S)-3 affected the steady-state activation"}, {"measurement": "MES, ED50", "setting": "mice (MES seizure model)", "value": "4.1 (3.0–5.5) mg/kg"}, {"measurement": "MES, ED50", "setting": "rat (MES seizure model)", "value": "12 (10–14) mg/kg"}, {"measurement": "scMet ED50", "setting": "scMet seizure model", "value": 27, "unit": "mg/kg"}]}
{"molecule": "NC(=O)N1c2ccccc2C=Cc2ccccc21", "note": "[carbamazepine]", "values": [{"measurement": "effect on tactile hypersensitivity (in words)", "setting": "[1]; TNI, 65 mg/kg, ip", "value": "ineffective"}]}
{"molecule": "O=C1NC(=O)C(c2ccccc2)(c2ccccc2)N1", "note": "[phenytoin]", "values": [{"measurement": "MES, ED50", "setting": "mice (MES seizure model); [time of peak effect, h]", "value": 9.5, "unit": "mg/kg"}, {"measurement": "MES, ED50", "setting": "rat (MES seizure model); [time of peak effect, h]", "value": 30, "unit": "mg/kg"}]}
